# Experimental data from PubChem BioAssay AID493016 (Southern Research Specialized Biocontainment Screening …, 2011).
# The source made the active and inactive calls.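 Rule for the calls: active = compounds blocking at least half of virus-caused cell death at some tested dose; inactive = the rest.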
# System: HEp-2 RSV Long CPE inhibition, luminescence
# Test: RSV cytopathic effect inhibition, dose response, cell-based, HEp-2, RSV Long, synthesized compounds, set 4 (AID 493016)
# In short: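 Material: HEp-2 human cells infected with respiratory syncytial virus strain Long; Probe or stimulus: RSV Long infection at multiplicity of infection 0.45; Dosing: Eight-point twofold series, 50 to 0.39 µM final, 0.5% DMSO; Incubation: six-day compound and virus exposure at 37 °C; Detection: luminescent CPE signal; Replication: triplicate wells per compound concentration.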
row,IC50,SMILES
1,> 50 µM (inactive),O=C(Nc1ccccc1)[C@@H]1CCCN1S(=O)(=O)c1cccc2cccnc12
2,3.1 µM,COc1ccccc1CNC(=O)C1CCN(S(=O)(=O)c2cccc3nonc23)CC1
3,> 50 µM (inactive),Cc1ccc(NC(=O)[C@@H]2CCCN2S(=O)(=O)c2cccc3cccnc23)c(C)n1
4,> 50 µM (inactive),Cc1ccc2c(c1)CCN2C(=O)[C@@H]1CCCN1S(=O)(=O)c1cccc2cccnc12
5,10.9 µM,CC(C)c1ccccc1NC(=O)[C@@H]1CCCN1S(=O)(=O)c1cccc2cccnc12
6,> 50 µM (inactive),O=C([C@@H]1CCCN1S(=O)(=O)c1cccc2cccnc12)N1CCc2ccccc21
